Assays:
[1] = target: T1, Amine oxidase [flavin-containing] B (Homo sapiens, UniProt P27338); experiment: Inhibition of human recombinant MAOB using kynuramine as substrate by fluorescence assay
T1 sequence (P27338 whole entry): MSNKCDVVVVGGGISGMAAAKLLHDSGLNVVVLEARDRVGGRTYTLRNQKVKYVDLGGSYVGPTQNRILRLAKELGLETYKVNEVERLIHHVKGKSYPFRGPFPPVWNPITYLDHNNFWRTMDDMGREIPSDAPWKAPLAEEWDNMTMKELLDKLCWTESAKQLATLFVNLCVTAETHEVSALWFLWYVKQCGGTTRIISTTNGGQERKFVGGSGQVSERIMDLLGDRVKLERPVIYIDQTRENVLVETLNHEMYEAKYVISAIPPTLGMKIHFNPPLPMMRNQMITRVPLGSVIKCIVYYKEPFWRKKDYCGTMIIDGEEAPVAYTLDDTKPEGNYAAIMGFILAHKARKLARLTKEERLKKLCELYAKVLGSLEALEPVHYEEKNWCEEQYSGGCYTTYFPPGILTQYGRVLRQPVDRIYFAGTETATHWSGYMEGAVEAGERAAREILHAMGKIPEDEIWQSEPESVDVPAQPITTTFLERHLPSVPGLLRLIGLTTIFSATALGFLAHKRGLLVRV
Procedure, shortened: (§1)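 Enzyme: insect-cell microsomal recombinant human MAO-A or -B (0.0075 mg/mL) in 100 mM potassium phosphate, pH 7.4, isotonic with KCl. Kynuramine 45 µM (MAO-A) or 30 µM (MAO-B), inhibitor 0–100 µM, 37 °C, 20 min. Reaction stopped with 2 N NaOH. 4-Hydroxyquinoline fluorescence read at ex 310/em 400 nm against a calibration curve. IC50 taken from one-site fits of six concentrations, in triplicate. Selectivity = IC50(MAO-A)/IC50(MAO-B).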

[2] = target: T2, Amine oxidase [flavin-containing] A (Homo sapiens, UniProt P21397); experiment: Inhibition of human recombinant MAOA using kynuramine as substrate by fluorescence assay; procedure, shortened: as §1
T2 sequence (P21397 whole entry): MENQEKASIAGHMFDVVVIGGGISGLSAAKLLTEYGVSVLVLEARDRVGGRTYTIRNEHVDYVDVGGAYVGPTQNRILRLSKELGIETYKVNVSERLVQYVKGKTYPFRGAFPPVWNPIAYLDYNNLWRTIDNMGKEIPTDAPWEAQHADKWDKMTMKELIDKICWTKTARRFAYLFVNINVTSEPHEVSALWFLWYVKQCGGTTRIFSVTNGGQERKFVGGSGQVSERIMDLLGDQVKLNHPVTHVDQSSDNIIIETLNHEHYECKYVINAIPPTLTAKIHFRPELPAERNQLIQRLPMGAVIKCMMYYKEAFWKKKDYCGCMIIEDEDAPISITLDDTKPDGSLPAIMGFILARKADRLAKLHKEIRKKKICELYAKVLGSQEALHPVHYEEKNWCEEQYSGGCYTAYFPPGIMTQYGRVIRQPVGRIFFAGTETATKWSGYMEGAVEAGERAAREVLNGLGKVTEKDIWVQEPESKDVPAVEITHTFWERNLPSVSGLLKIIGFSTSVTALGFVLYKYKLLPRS

Homo sapiens = species on record: Homo sapiens; experiment: Selectivity ratio, ratio of IC50 for human recombinant MAOA to IC50 for human recombinant MAOB; procedure, shortened: as §1
[3] = target: T1, Amine oxidase [flavin-containing] B; experiment: Inhibition of human recombinant MAOB at 100 uM using kynuramine as substrate by fluorescence assay; procedure, shortened: as §1
[4] = target: T2, Amine oxidase [flavin-containing] A; experiment: Inhibition of human recombinant MAOA at 100 uM using kynuramine as substrate by fluorescence assay; procedure, shortened: as §1
[5] = target: T2, Amine oxidase [flavin-containing] A; experiment: Inhibition of human recombinant MAOA using kynuramine as substrate at 11.56 uM after 60 mins by fluorescence assay; conditions: 1 h
Procedure, shortened: (§2)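 Recombinant human MAO-A or -B (0.015–0.03 mg/mL) was preheated at 37 °C for 60 min in total and preincubated with inhibitor at about 2× its IC50 for 0, 15, 30 or 60 min in pH 7.4 potassium phosphate. Mixtures were diluted 2-fold with kynuramine (45 µM MAO-A, 30 µM MAO-B) and incubated 15 min at 37 °C. Residual 4-hydroxyquinoline formation was read by fluorescence.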

[6] = target: T2, Amine oxidase [flavin-containing] A; experiment: Time dependent inhibition of human recombinant MAOA using kynuramine as substrate at 11.56 uM by fluorescence assay; procedure, shortened: as §2
[7] = target: T2, Amine oxidase [flavin-containing] A; experiment: Reversible Inhibition of human recombinant MAOA using kynuramine as substrate at 2 times IC50 up to 60 mins; conditions: 1 h; procedure, shortened: as §2
[8] = target: T1, Amine oxidase [flavin-containing] B; experiment: Time dependent inhibition of human recombinant MAOB using kynuramine as substrate at 0.32 uM by fluorescence assay; procedure, shortened: as §2
[9] = target: T2, Amine oxidase [flavin-containing] A; experiment: Time dependent inhibition of human recombinant MAOA using kynuramine as substrate at 5.22 uM by fluorescence assay; procedure, shortened: as §2
[10] = target: T2, Amine oxidase [flavin-containing] A; experiment: Competitive inhibition of human recombinant MAOA using kynuramine as substrate at 1.31 to 5.22 uM by Lineweaver burk plot analysis
Procedure, shortened: (§3)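 Insect-cell microsomal recombinant human MAO-A or -B, 0.015 mg/mL, in potassium phosphate buffer (100 mM, pH 7.4, isotonic with KCl). Initial rates were measured with four kynuramine concentrations (15–90 µM), without inhibitor and with three inhibitor levels (MAO-A 1.31–5.22 µM; MAO-B 0.04–0.16 µM). Lineweaver–Burk plots were fitted by linear regression.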

[11] = target: T1, Amine oxidase [flavin-containing] B; experiment: Reversible Inhibition of human recombinant MAOB using kynuramine as substrate at 2 times IC50 up to 60 mins; conditions: 1 h; procedure, shortened: as §2
[12] = target: T1, Amine oxidase [flavin-containing] B; experiment: Inhibition of human recombinant MAOB using kynuramine as substrate at 0.32 uM after 60 mins by fluorescence assay; conditions: 1 h; procedure, shortened: as §2
[13] = target: T2, Amine oxidase [flavin-containing] A; experiment: Inhibition of human recombinant MAOA using kynuramine as substrate at 5.22 uM after 60 mins by fluorescence assay; conditions: 1 h; procedure, shortened: as §2
[14] = target: T1, Amine oxidase [flavin-containing] B; experiment: Competitive inhibition of human recombinant MAOB using kynuramine as substrate at 0.04 to 0.16 uM by Lineweaver burk plot analysis; procedure, shortened: as §3
[15] = target: T1, Amine oxidase [flavin-containing] B; experiment: Time dependent inhibition of human recombinant MAOB using kynuramine as substrate at 5.94 uM by fluorescence assay; procedure, shortened: as §2
[16] = target: T1, Amine oxidase [flavin-containing] B; experiment: Inhibition of human recombinant MAOB using kynuramine as substrate at 5.94 uM after 60 mins by fluorescence assay; conditions: 1 h; procedure, shortened: as §2

Compound | IC50 [1] | IC50 [2] | Ratio IC50 (Homo sapiens) | also measured
Cn1c(=O)c2c(nc(NCCCCc3ccccc3)n2C)n(C)c1=O | 9.6 µM | 30.9 µM | 3.2 | –
COc1ccc(CSc2nc3c(c(=O)n(C)c(=O)n3C)n2C)cc1 | – | – | – | IC50 [3]: Not Active; IC50 [4]: Not Active
Cn1c(=O)c2c(nc(NCCc3cccc(Cl)c3)n2C)n(C)c1=O | 24.4 µM | 5.78 µM | 0.2 | inhibition (INH) [5]: Not Active; TDI [6]: Not Active; inhibition (INH) [7]: Active
Cn1c(=O)c2c(nc(NCCc3ccccn3)n2C)n(C)c1=O | 19.4 µM | – | – | IC50 [4]: Not Active
CN(CCc1ccccc1)c1nc2c(c(=O)n(C)c(=O)n2C)n1C | 16.8 µM | 107 µM | 6.4 | –
Cn1c(=O)c2c(nc(SCc3ccc(F)cc3)n2C)n(C)c1=O | 0.348 µM | 4.8 µM | 13.8 | –
CC(C)CCSc1nc2c(c(=O)n(C)c(=O)n2C)n1C | 2.62 µM | 15.2 µM | 5.8 | –
Cn1c(=O)c2c(nc(Nc3ccccc3)n2C)n(C)c1=O | – | – | – | IC50 [3]: Not Active; IC50 [4]: Not Active
Cn1c(=O)c2c(nc(NCCCc3ccccc3)n2C)n(C)c1=O | – | – | – | IC50 [3]: Not Active; IC50 [4]: Not Active
Cn1c(=O)c2c(nc(NC3CCCC3)n2C)n(C)c1=O | – | – | – | IC50 [3]: Not Active; IC50 [4]: Not Active
Cn1c(=O)c2c(nc(SCCOc3ccccc3)n2C)n(C)c1=O | 0.332 µM | 15.5 µM | 46.7 | –
Cn1c(=O)c2c(nc(SCCc3ccccc3)n2C)n(C)c1=O | 0.223 µM | 20.5 µM | 91.9 | –
Cn1c(=O)c2c(nc(SCc3ccccc3)n2C)n(C)c1=O | 1.86 µM | 8.22 µM | 4.4 | –
Cn1c(=O)c2c(nc(SCc3ccc(Br)cc3)n2C)n(C)c1=O | 0.167 µM | 2.62 µM | 15.7 | inhibition (INH) [7]: Active; TDI [8]: Not Active; TDI [9]: Not Active; inhibition (INH) [10]: Active; inhibition (INH) [11]: Active; inhibition (INH) [12]: Not Active; inhibition (INH) [13]: Not Active; inhibition (INH) [14]: Active
Cn1c(=O)c2c(nc(SC3CCCCC3)n2C)n(C)c1=O | 13.1 µM | 24.4 µM | 1.9 | –
Cn1c(=O)c2c(nc(Sc3ccccc3)n2C)n(C)c1=O | 33.2 µM | 56.4 µM | 1.7 | –
Cn1c(=O)c2c(nc(Sc3ccc4ccccc4c3)n2C)n(C)c1=O | 3.6 µM | 3.6 µM | 1 | –
Cn1c(=O)c2c(nc(NCCc3ccccc3)n2C)n(C)c1=O | 17.6 µM | 45.2 µM | 2.6 | –
CN(CCCCc1ccccc1)c1nc2c(c(=O)n(C)c(=O)n2C)n1C | 2.97 µM | 37.7 µM | 12.7 | TDI [15]: Not Active; inhibition (INH) [11]: Active; inhibition (INH) [16]: Not Active
Cn1c(=O)c2c(nc(NCc3ccccc3)n2C)n(C)c1=O | – | – | – | IC50 [3]: Not Active; IC50 [4]: Not Active
Cn1c(=O)c2c(nc(SCc3ccc(Cl)cc3)n2C)n(C)c1=O | 0.192 µM | 2.77 µM | 14.4 | –
Cn1c(=O)c2c(nc(SC3CCCC3)n2C)n(C)c1=O | 20.9 µM | 9.4 µM | 0.4 | –

Source: ChEMBL document CHEMBL1926675, “Thio- and aminocaffeine analogues as inhibitors of human monoamine oxidase” (Bioorg Med Chem, 2011)
